These results are taken from ChEMBL document CHEMBL1156223, “Hydroxy cycloalkyl fused pyridone carboxylic acid M(1) positive allosteric modulators” (Bioorg Med Chem Lett, 2010).

Data set [1] concerns the target T1, Muscarinic acetylcholine receptor M1 (Homo sapiens) (UniProt P11229).
T1 sequence (whole entry): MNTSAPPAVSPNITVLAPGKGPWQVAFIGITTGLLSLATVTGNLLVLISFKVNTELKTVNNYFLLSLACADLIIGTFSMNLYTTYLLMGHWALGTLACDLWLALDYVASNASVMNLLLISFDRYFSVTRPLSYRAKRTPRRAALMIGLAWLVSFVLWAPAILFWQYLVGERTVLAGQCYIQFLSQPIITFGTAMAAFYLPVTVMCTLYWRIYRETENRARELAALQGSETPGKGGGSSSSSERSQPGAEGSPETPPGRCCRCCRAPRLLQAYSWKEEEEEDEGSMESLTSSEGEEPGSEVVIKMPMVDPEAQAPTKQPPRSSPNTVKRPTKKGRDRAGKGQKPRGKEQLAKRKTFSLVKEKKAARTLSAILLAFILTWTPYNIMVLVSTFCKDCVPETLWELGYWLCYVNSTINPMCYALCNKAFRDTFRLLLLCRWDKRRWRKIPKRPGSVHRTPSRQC
Put plainly: Agonist activity at human muscarinic M1 receptor expressed in CHO cells assessed as inflection point for increase of EC20 of acetylcholine-induced calcium mobilization by FLIPR assay. The class given is functional, cell-based. Summed up:
(§1)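 Potency given as inflection point (IP); percent max is the response to compound plus EC20 acetylcholine relative to the maximal acetylcholine effect. Values averaged from at least two experiments; interassay variability ±30% for IP.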
A general note: A change in cytosolic calcium serves as a functional read-out for many receptors and channels.

In data set [2] the target is T1, Muscarinic acetylcholine receptor M1 (Homo sapiens). Put plainly: Agonist activity at human muscarinic M1 receptor expressed in CHO cells assessed as increase in EC20 of concentration acetylcholine-induced calcium mobilization by FLIPR assay relative to acetylcholine. The class given is functional, cell-based. In outline: as §1
The test system of a further data set is Mus musculus. Put plainly: Inhibition of scopolamine-induced memory impairment in ip dosed mouse relative to control. The format is functional, organism-based. In outline:
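Mouse contextual fear conditioning (episodic memory model): scopolamine given before exposure to a novel environment to block the new association. Test compound dosed ip at three doses; reversal judged against scopolamine-alone mice. Plasma levels sampled at the 3 mpk dose.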

A short description of data set [3]: Apparent permeability of the compound. To be noted: not told.
The test system of another data set is Plasma. The data set is described as follows: Drug levell in Sprague-Dawley rat plasma at 10 mg/kg, po. To be noted: read-out: Cp, in vivo.
The test system of the next data set is Brain. The data set is described as follows: Drug level in Sprague-Dawley rat brain at 10 mg/kg, po. To be noted: read-out: Drug uptake, in vivo.
The test system of another data set is Cerebrospinal fluid. Put plainly: Drug level in Sprague-Dawley rat CSF at 10 mg/kg, po. The conditions noted are these: read-out: Drug uptake, in vivo.
A short description of data set [4]: Ratio of drug levell in brain to plasma in Sprague-Dawley rat at 10 mg/kg, po.

Activity calls are given as the source filed them. The calls are words filed in the database; no cut-off is given here.

On to `O=C(O)c1cn(Cc2ccc(-c3ccccc3)cc2)c2c(c1=O)C(=O)CCC2`, for which the Activity was determined as 800 nM in data set [1] and 94% in data set [2].
Take `O=C(O)c1cn(Cc2ccc(-c3ccc(F)cc3)cn2)c2c(c1=O)C(O)CCC2` (stereo not drawn): the Activity in data set [1] is 1100 nM.
With `O=C(O)c1cn(Cc2ccc(-c3ccccc3)cc2)c2c(c1=O)CCCC2`, the Activity in data set [1] stood at 751 nM; in data set [2], 91%.
For the compound `O=C(O)c1cn(Cc2ccc(-c3ccc(Cl)cc3)cc2)c2c(c1=O)C(O)CCC2` (stereo not drawn), in data set [1], the Activity is 340 nM.
Still for that read-out and setting: under `O=C(O)c1cn(Cc2ccc(-c3ccoc3)cc2)c2c(c1=O)C(O)CCC2` (stereo not drawn) stands 750 nM.
As for `O=C(O)c1cn(Cc2ccc(-c3ccccc3)cc2)c2c(c1=O)CCCC2=O`, the Activity in data set [1] was 4890 nM; in data set [2], 70%.
Regarding `O=C(O)c1cn(Cc2ccc(-c3ccccc3Cl)cc2)c2c(c1=O)C(O)CCC2` (stereo not drawn), in data set [1], the Activity is 1400 nM.
On the same count and under the same terms, under `O=C(O)c1cn(Cc2ccc(-c3ccc(F)nc3)cc2)c2c(c1=O)C(O)CCC2` (stereo not drawn) stands 14800 nM.
Consider `O=C(O)c1cn(Cc2ccc(-c3ccccc3)cc2)c2c(c1=O)CCC2`, for which the Activity in data set [1] worked out at 810 nM; in data set [2], 99%.
The corresponding values for `O=C(O)c1cn(Cc2ccc(-c3ccccc3)cc2)c2c(c1=O)CCCC2O` (stereo not drawn) are 8190 nM and 59%.
For `O=C(O)c1cn(Cc2ccc(-n3ccnc3)cc2)c2c(c1=O)C(O)CCC2` (stereo not drawn), the Activity in data set [1] amounted to 2500 nM.
On the same count and under the same terms, as for `COc1ccc(-c2ccc(Cn3cc(C(=O)O)c(=O)c4c3CCCC4O)cc2)cn1` (stereo not drawn), the figure is 320 nM; as for `Nc1cccc(-c2ccc(Cn3cc(C(=O)O)c(=O)c4c3CCCC4O)nc2)c1` (stereo not drawn), 420 nM.
Turning to `COC1CCCc2c1c(=O)c(C(=O)O)cn2Cc1ccc(-c2ccccc2)cc1` (stereo not drawn), the results for the Activity in data set [1] and in data set [2] were 1100 nM and 90%, respectively.
Consider `Nc1ccc(-c2ccc(Cn3cc(C(=O)O)c(=O)c4c3CCCC4O)cc2)cn1` (stereo not drawn), for which the Activity in data set [1] is 2420 nM.
Same read-out and setting: under `CN(C)c1ccc(-c2ccc(Cn3cc(C(=O)O)c(=O)c4c3CCCC4O)cc2)cn1` (stereo not drawn) stands 1100 nM; under `COc1ccccc1-c1ccc(Cn2cc(C(=O)O)c(=O)c3c2CCCC3O)cc1` (stereo not drawn), 3100 nM.
On the same count and under the same terms, as for `COc1ccc(-c2ccc(Cn3cc(C(=O)O)c(=O)c4c3CCCC4O)cc2)cc1` (stereo not drawn), the figure is 1390 nM; as for `O=C(O)c1cn(Cc2ccc(-n3cccn3)cc2)c2c(c1=O)C(O)CCC2` (stereo not drawn), 1370 nM; as for `COc1cccc(-c2ccc(Cn3cc(C(=O)O)c(=O)c4c3CCCC4O)cc2)c1` (stereo not drawn), 410 nM.
For `O=C(O)c1cn(Cc2ccc(-c3ccccc3)cc2)c2ccccc2c1=O`, the Activity was determined as 212 nM in data set [1] and 92% in data set [2].
As to `O=C(O)c1cn(Cc2ccc(-c3ccccc3)cc2)c2c(c1=O)C(O)CCC2` (stereo not drawn), the Activity in data set [2] turned out to be 99%. Besides, in the data set with Mus musculus, the inhibition result is “Active”.
Regarding `Cn1cc(-c2ccc(Cn3cc(C(=O)O)c(=O)c4c3CCCC4O)cc2)cn1` (stereo not drawn), the Activity in data set [1] was determined as 908 nM. Also, the Papp in data set [3] came out at 19 ×10⁻⁶ cm/s. Also, the concentration came to 26700 nM in the data set with Plasma, 368 nM in the data set with Brain and 110 nM in the data set with Cerebrospinal fluid. In addition, the Kp in data set [4] came to 0.01.
As for `O=C(O)c1cn(Cc2ccc(-c3ccsc3)cc2)c2c(c1=O)C(O)CCC2` (stereo not drawn), the Activity in data set [1] was 2640 nM.
In the case of `O=C(O)c1cn(Cc2ccc(-c3cccc(Cl)c3)cc2)c2c(c1=O)C(O)CCC2` (stereo not drawn), the Activity in data set [1] worked out at 340 nM.

One may read the Papp as a coefficient for how fast a substance crosses the barrier. For orientation: Kp means the ratio of the level in a tissue or fluid to that in plasma or blood.
